ChEMBL document CHEMBL1126152, “Fluoronaphthyridines as antibacterial agents. 4. Synthesis and structure-activity relationships of 5-substituted-6-fluoro-7-(cycloalkylamino)-1,4-dihydro-4-oxo-1,8- naphthyridine-3-carboxylic acids” (J Med Chem, 1992)
≈ marks a conversion by molar mass, not a printed value. Where “and” joins values, the source holds several entries; their conditions need not be identical. Identical values can stand only once.

Columns and labels:
Enterobacter cloacae = test: In vitro for antibacterial activity against Enterobacter cloacae; format: functional
Enterococcus faecalis = test: In vitro for antibacterial activity against Enterococcus faecalis; format: functional
Summary of the method: (§1)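 MIC by serial 2-fold broth dilution in nutrient broth with an inoculum of 10^6 CFU/mL. Compound range was 0.0005–250 μg/mL. Plates were incubated 18 h at 37 °C. MIC was taken as the lowest concentration preventing visible growth.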

[1] = % dose recovered in mouse urine; details: % recovery
Staphylococcus aureus [2] = test: Antibacterial activity against Staphylococcus aureus; format: functional
Klebsiella pneumoniae = test: In vitro for antibacterial activity against Klebsiella pneumoniae; format: functional; summary of the method: as §1
Streptococcus pneumoniae [3] = test: Antibacterial activity against Streptococcus pneumoniae; format: functional
Pseudomonas aeruginosa [4] = test: In vitro for antibacterial activity against Pseudomonas aeruginosa; format: functional; summary of the method: as §1
Serratia marcescens = test: In vitro for antibacterial activity against Serratia marcescens; format: functional; summary of the method: as §1
Staphylococcus [5] = test: Compound was tested for […] against Staphylococcus aureus A 15090 after oral administration of drug in value in the parenthesis indicates 95% confidence limits; format: functional; details: read-out: PD50
Summary of the method: (§2)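 Mouse protection test against systemic infection. Compound was dissolved in sterile water and given orally to female OF1-strain Swiss mice weighing 18–25 g, with five mice per group.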

Bacteroides fragilis = test: In vitro for antibacterial activity against […].; format: functional; summary of the method: as §1
Proteus mirabilis = test: In vitro for antibacterial activity against Proteus mirabilis; format: functional; summary of the method: as §1
Pseudomonas aeruginosa [6] = test: Compound was tested for […] against Pseudomonas aeruginosa A 9843 after oral administration of drug in mice, value in the parenthesis indicates 95% confidence limits; format: functional; details: read-out: PD50; summary of the method: as §2
Morganella morganii = test: In vitro for antibacterial activity against Morganella morganii; format: functional; summary of the method: as §1
in vivo [7] = details: mouse, plasma
Mus musculus [8] = species on record: Mus musculus; details: in vivo
in vivo [9] = details: mouse, plasma, T1/2
Escherichia coli [10] = test: In vitro for antibacterial activity against Escherichia coli; format: functional; summary of the method: as §1
Escherichia coli [11] = test: Compound was tested for […] against Escherichia coli A 15119 after oral administration of drug in mice; format: functional; details: read-out: PD50; summary of the method: as §2
Mus musculus [12] = species on record: Mus musculus; details: in vivo; remark: listed apart in the source
Pseudomonas aeruginosa [13] = test: animal or person; format: functional; details: in Mus musculus, po, read-out: PD50
Staphylococcus [14] = test: Compound was tested for […] against Staphylococcus aureus A 15090 after oral administration of drug in mice; format: functional; details: read-out: PD50; summary of the method: as §2
Streptococcus pneumoniae [15] = test: animal or person; format: functional; details: in Mus musculus, po, read-out: PD50
[16] = Partition coefficient (logD); details: octanol/water
[17] = (§3) Solubility was measured at PH - 7.2 buffer
[18] = Max plasma concentration was measured by 40 mg/kg dose of peroral administration.; format: ADME, organism-based; set-up: dose 40 mg/kg, route oral; details: po
Summary of the method: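 Mice were dosed orally at 40 mg/kg, and compound levels were measured in blood. Values came from duplicate or triplicate experiments and are stated as accurate to ±50%.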

Staphylococcus aureus [19] = test: animal or person; format: functional; details: in Mus musculus, po, read-out: PD50
[20] = Lethal dose was determined in OF1-strain female Swiss mice after oral administration of the drug; details: mouse, in vivo
Escherichia coli [21] = test: Compound was tested for […] against Escherichia coli A 15119 after oral administration of drug in mice, value in the parenthesis indicates 95% confidence limits; format: functional; details: read-out: PD50; summary of the method: as §2
[22] = Lethal dose was determined in OF1-strain female Swiss mice after intra venous administration of the drug; details: mouse, in vivo, iv
Streptococcus pneumoniae [23] = test: Compound was tested for efficacy on systemic infection against Streptococcus pneumoniae A 9585 after oral administration of drug in mice, value in the parenthesis indicates 95% confidence limits
Pseudomonas aeruginosa [24] = test: Compound was tested for […] against Pseudomonas aeruginosa A 9843 after oral administration of drug in mice,; format: functional; details: read-out: PD50; summary of the method: as §2
[25] = as §3; format: physicochemical
Summary of the method: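 Excess solid was shaken overnight at 22 °C in pH 7.2 buffer for injection, then filtered. The diluted filtrate was assayed by HPLC with UV detection.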

SMILES	MIC (Enterobacter cloacae) [µg/mL]	MIC (Enterococcus faecalis) [µg/mL]	dose excreted [1] [%]	MIC (Staphylococcus aureus [2]) [µg/mL]	MIC (Klebsiella pneumoniae) [µg/mL]	MIC (Streptococcus pneumoniae [3]) [µg/mL]	MIC (Pseudomonas aeruginosa [4]) [µg/mL]	MIC (Serratia marcescens) [µg/mL]	MIC (Bacteroides fragilis) [µg/mL]	MIC (Proteus mirabilis) [µg/mL]	MIC (Morganella morganii) [µg/mL]	Cmax (in vivo [7]) [ng/mL]	half-life (in vivo [9]) [h]	MIC (Escherichia coli [10]) [µg/mL]	ED50 (Escherichia coli [11]) [mg/kg]	ED50 (Pseudomonas aeruginosa [13]) [mg/kg]	ED50 (Streptococcus pneumoniae [15]) [mg/kg]	logD [16]	solubility [17] [µg/mL]	ED50 (Staphylococcus aureus [19]) [mg/kg]	other results
Cc1c(F)c(N2CC3CC2CN3)nc2c1c(=O)c(C(=O)O)cn2C(C)(C)C (stereo not given)	0.13 (≈ 0.347 µM)	0.5 (≈ 1.34 µM)	12	0.02 (≈ 0.0534 µM)	0.06 (≈ 0.16 µM)	0.25 (≈ 0.668 µM)	2 (≈ 5.34 µM)	0.13 (≈ 0.347 µM)	32 (≈ 85.5 µM)	0.25 (≈ 0.668 µM)	0.13 (≈ 0.347 µM)	22000	3.1	0.03 (≈ 0.0801 µM)	–	–	–	–	–	–	ED50 (Staphylococcus [5]): 12.5 mg/kg; ED50 (Pseudomonas aeruginosa [6]): 4.1 mg/kg; AUC (Mus musculus [8]): 74000 ng·h/mL
Cc1c(F)c(N2CCNCC2)nc2c1c(=O)c(C(=O)O)cn2C1CC1	0.03 (≈ 0.0866 µM)	1 (≈ 2.89 µM)	12	0.03 (≈ 0.0866 µM)	0.02 (≈ 0.0577 µM)	1 (≈ 2.89 µM)	0.5 (≈ 1.44 µM)	0.13 (≈ 0.375 µM)	32 (≈ 92.4 µM)	0.13 (≈ 0.375 µM)	0.06 (≈ 0.173 µM)	–	–	0.008 (≈ 0.0231 µM)	1.2	5.6	> 50	–	–	–	T1/2 (Mus musculus [12]): 2.73 h and 1.23 h; ED50 (Staphylococcus [14]): 9.6 mg/kg
Cc1c(F)c(N2CC[C@H](N)C2)nc2c1c(=O)c(C(=O)O)cn2C(C)(C)C	0.03 (≈ 0.0828 µM)	0.13 (≈ 0.359 µM)	7	0.004 (≈ 0.011 µM)	0.03 (≈ 0.0828 µM)	0.25 (≈ 0.69 µM)	1 (≈ 2.76 µM)	0.13 (≈ 0.359 µM)	4 (≈ 11 µM)	0.06 (≈ 0.166 µM)	0.06 (≈ 0.166 µM)	7000	2.83	0.004 (≈ 0.011 µM)	–	25	> 25	1.14	570 (≈ 1570 µM)	–	ED50 (Staphylococcus [14]): 4.1 mg/kg; Cmax [18]: 7000 ng/mL
Cc1c(F)c(N2CC3CC2CN3)nc2c1c(=O)c(C(=O)O)cn2-c1ccc(F)cc1F (stereo not given)	0.03 (≈ 0.0697 µM)	0.13 (≈ 0.302 µM)	11	0.008 (≈ 0.0186 µM)	0.06 (≈ 0.139 µM)	0.06 (≈ 0.139 µM)	0.5 (≈ 1.16 µM)	0.13 (≈ 0.302 µM)	4 (≈ 9.29 µM)	0.06 (≈ 0.139 µM)	0.13 (≈ 0.302 µM)	20000	2.38	0.008 (≈ 0.0186 µM)	–	1.6	–	0.59	50 (≈ 116 µM)	0.7	T1/2 (Mus musculus [12]): 2.08 h
CC(C)(C)n1cc(C(=O)O)c(=O)c2cc(F)c(N3CC4CC3CN4)nc21 (stereo not given)	0.02 (≈ 0.0555 µM)	0.5 (≈ 1.39 µM)	34	0.003 (≈ 0.00832 µM)	0.02 (≈ 0.0555 µM)	0.13 (≈ 0.361 µM)	0.25 (≈ 0.694 µM)	0.06 (≈ 0.166 µM)	4 (≈ 11.1 µM)	0.06 (≈ 0.166 µM)	0.06 (≈ 0.166 µM)	10000	1.6	0.008 (≈ 0.0222 µM)	–	–	–	–	80 (≈ 222 µM)	1.6	T1/2 (Mus musculus [12]): 1.58 h; LD50 [20]: 5000 mg/kg; ED50 (Escherichia coli [21]): 1.8 mg/kg; ED50 (Pseudomonas aeruginosa [6]): 4.7 mg/kg; LD50 [22]: 303 mg/kg; PD50 (Streptococcus pneumoniae [23]): 29.7 mg/kg
CN[C@H]1CCN(c2nc3c(c(C)c2F)c(=O)c(C(=O)O)cn3-c2ccc(F)cc2F)C1	0.03 (≈ 0.0694 µM)	0.25 (≈ 0.578 µM)	–	0.008 (≈ 0.0185 µM)	0.016 (≈ 0.037 µM)	0.06 (≈ 0.139 µM)	1 (≈ 2.31 µM)	0.25 (≈ 0.578 µM)	2 (≈ 4.63 µM)	0.13 (≈ 0.301 µM)	0.06 (≈ 0.139 µM)	–	–	0.016 (≈ 0.037 µM)	2.7	1.8	4.1	1.38	10 (≈ 23.1 µM)	1.8	LD50 [20]: 2500 mg/kg; LD50 [22]: 94 mg/kg; AUC (Mus musculus [8]): 32000 ng·h/mL
Cc1c(F)c(N2CC[C@H](N)C2)nc2c1c(=O)c(C(=O)O)cn2C1CC1	0.002 (≈ 0.00577 µM)	0.13 (≈ 0.375 µM)	–	0.004 (≈ 0.0115 µM)	0.004 (≈ 0.0115 µM)	0.13 (≈ 0.375 µM)	0.25 (≈ 0.722 µM)	0.004 (≈ 0.0115 µM)	0.25 (≈ 0.722 µM)	0.008 (≈ 0.0231 µM)	0.016 (≈ 0.0462 µM)	–	–	0.002 (≈ 0.00577 µM)	1.8	–	19	0.78	70 (≈ 202 µM)	5.5	ED50 (Pseudomonas aeruginosa [24]): 2.8 mg/kg; LD50 [20]: 2500 mg/kg; LD50 [22]: 56 mg/kg
CCn1cc(C(=O)O)c(=O)c2c(C)c(F)c(N3CC[C@H](N)C3)nc21	0.008 (≈ 0.0239 µM)	2 (≈ 5.98 µM)	–	0.016 (≈ 0.0479 µM)	0.016 (≈ 0.0479 µM)	0.5 (≈ 1.5 µM)	1 (≈ 2.99 µM)	0.13 (≈ 0.389 µM)	–	0.13 (≈ 0.389 µM)	0.03 (≈ 0.0897 µM)	–	–	0.002 (≈ 0.00598 µM)	–	–	–	–	–	–	solubility [25]: 30 µg/mL (≈ 89.7 µM)
